PAFAH2 inh = inhibitors of human PAFAH2. recombinant PAFAH2, FP-rhodamine activity probe, fluorescence polarization. inhibition, % at 3.39 µM. 340,000 tested, 0.99% active;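 active = inhibition above the mean over all tested compounds plus 3 SD, cut at about 30% in these data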;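 note: inhibitors block probe labeling of enzyme so polarization drops; 0% = enzyme with DMSO and 100% = wells lacking PAFAH2 protein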
pPAFAH FP inh = inhibitors of human plasma PAF acetylhydrolase (pPAFAH). 330,000 tested, 1.5% active. Q13093. inhibition, % at 3.39 µM. recombinant pPAFAH, FP-rhodamine probe fluorescence polarization;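 active = inhibition above the mean inhibition across the screen plus 3 SD, cut at about 25% in these data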;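 note: inhibitors block binding of the rhodamine activity-based probe so polarization drops; 0% = enzyme with DMSO and 100% = wells lacking pPAFAH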
Target sequence (Q13093 whole entry, looked up): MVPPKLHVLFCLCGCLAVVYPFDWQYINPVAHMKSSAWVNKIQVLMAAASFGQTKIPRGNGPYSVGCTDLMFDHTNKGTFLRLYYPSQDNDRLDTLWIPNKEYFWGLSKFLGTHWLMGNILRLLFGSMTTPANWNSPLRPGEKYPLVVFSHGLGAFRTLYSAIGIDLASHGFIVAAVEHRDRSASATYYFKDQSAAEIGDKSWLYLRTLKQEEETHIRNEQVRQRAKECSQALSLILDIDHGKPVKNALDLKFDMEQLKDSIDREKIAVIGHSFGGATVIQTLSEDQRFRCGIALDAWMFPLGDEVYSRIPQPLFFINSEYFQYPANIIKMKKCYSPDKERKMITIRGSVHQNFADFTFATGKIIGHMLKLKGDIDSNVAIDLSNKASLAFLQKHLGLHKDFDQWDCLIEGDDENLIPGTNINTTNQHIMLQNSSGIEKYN
NR3A LBD binder = modulates the human NR3A ligand-binding domain | NR3A LBD differential scanning fluorimetry, Tm shift; 0% = protein alone, 100% = glycine-bound protein | Tm shift relative to glycine control, % at 25 µM | 340,000 tested, 2.5% active;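 active = melting temperature shift of at least 10% of the positive control shift, at one fixed dose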
PAFAH1B2 FP inh = PAFAH1B2 (human) inhibition | P68402 | recombinant PAFAH1B2, FP-rhodamine activity probe, fluorescence polarization | inhibition, % at 3.39 µM | 340,000 tested, 1.2% active | AID 492953;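 active = inhibition above the mean of all tested compounds plus 3 SD, cut at about 24% in these data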;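 note: 0% = enzyme with DMSO and 100% = wells lacking PAFAH1B2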
PAFAH1B3 FP inh = PAFAH1B3 (human) inhibition; Q15102; recombinant PAFAH1B3, FP-rhodamine probe, fluorescence polarization; inhibition, % at 3.39 µM; 340,000 tested, 0.28% active;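 active = inhibition above the screen-wide average of all tested compounds plus 3 SD, cut at about 25% in these data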;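 note: 0% = enzyme with DMSO only and 100% = wells lacking PAFAH1B3 protein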
Target sequence (Q15102 whole entry, looked up): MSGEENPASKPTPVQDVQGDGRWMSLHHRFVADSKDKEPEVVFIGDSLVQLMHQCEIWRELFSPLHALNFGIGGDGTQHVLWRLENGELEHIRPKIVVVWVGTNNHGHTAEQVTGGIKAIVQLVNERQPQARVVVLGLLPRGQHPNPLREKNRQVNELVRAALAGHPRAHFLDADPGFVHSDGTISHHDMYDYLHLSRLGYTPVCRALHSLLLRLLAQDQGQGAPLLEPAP
UCH37 inh = blocks the human deubiquitinase UCH37; inhibition, % (concentration not given with the values); 330,000 tested, 0.33% active; purified proteasome/UCH37, Ub-AMC cleavage fluorescence; Q9Y5K5;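 active = mean inhibition over replicate wells above about 20%, limit read from the data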;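 note: 0% = compound-free wells with enzyme and 100% = wells lacking proteasome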
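Schedule: 30 min plus 25 min, room temperature / Material: human UCH37 within purified proteasomes / Technique: AMC fluorescence intensity at 355/460 nm / Buffer or medium: pH 7.4 Tris-HCl (50 mM) with ovalbumin, ATP-MgCl2, DTT / Controls: wells without proteasome as full block, compound-free enzyme plus substrate as uninhibited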
* = called active by the depositor. Hits are enriched below; roughly 4.8% of the tested compounds scored in any of these assays.

Results for CCn1ncc(C=NNC(=O)c2ccc3c(c2)OCO3)c1C ?
UCH37 inh: 4

Results for CCOC(=O)Cc1cc(=O)[nH]c(N=C(N)Nc2ccc(OC)cc2)n1 ?
UCH37 inh: 1

How did NC(=O)COc1ccc(C=NNC(=O)CC(=O)NCCc2ccccc2)cc1 do in these assays?
UCH37 inh: 0

What do the screens show for `COC(=O)c1c(C)[nH]c(C(=O)OC(C)C(=O)N(C)C2CCCCC2)c1C` (stereo not given)?
PAFAH2 inh: 2; pPAFAH FP inh: 26*; NR3A LBD binder: 2; PAFAH1B2 FP inh: 3; PAFAH1B3 FP inh: 6; UCH37 inh: -5

Results for O=S(=O)(NN=Cc1ccccc1F)c1ccccc1 ?
UCH37 inh: -1

How did CC1CCN(Cc2c(C(=O)N/N=C/c3cc(Br)ccc3O)nnn2-c2nonc2N)CC1 do in these assays?
PAFAH2 inh: 2; pPAFAH FP inh: 7; NR3A LBD binder: 13*; PAFAH1B2 FP inh: 4; PAFAH1B3 FP inh: 12

What do the screens show for `Cc1ccc(C)c(NC(=O)c2cc(-c3ccccc3O)n[nH]2)c1`?
PAFAH2 inh: -8; NR3A LBD binder: 5; PAFAH1B2 FP inh: 0; PAFAH1B3 FP inh: -1; UCH37 inh: 0

Results for CCOc1ccc(-n2c(C)cc(C=NNC(=O)C(N)=O)c2C)cc1 ?
UCH37 inh: 10

Results for CN1CCN(c2ccc([N+](=O)[O-])cc2C=NNC(=O)c2ccc(F)cc2)CC1 ?
UCH37 inh: 11

Results for CCOC(=O)c1c(NC(=O)C(C)OC(=O)c2ccc(NC(=O)CC#N)cc2)sc2c1CCCC2 (stereo not given) ?
PAFAH2 inh: -48; pPAFAH FP inh: -3; NR3A LBD binder: 12*; PAFAH1B2 FP inh: -25; PAFAH1B3 FP inh: -38; UCH37 inh: -7

What do the screens show for `CCC(C)NS(=O)(=O)c1ccc(NC(=O)C(Sc2ccccc2)c2ccccc2)cc1` (stereo not given)?
PAFAH2 inh: -70; pPAFAH FP inh: -24; NR3A LBD binder: 13*; PAFAH1B2 FP inh: -26; PAFAH1B3 FP inh: -45; UCH37 inh: 4

What do the screens show for `COc1ccc(C=NNc2nncc3ccccc23)cc1`?
UCH37 inh: 6

Results for CN(C)C=NC(=S)Nc1ccccc1 ?
UCH37 inh: 5

Results for Cc1nc2ccccc2n1C(=NS(=O)(=O)c1ccccc1)c1ccccc1 ?
UCH37 inh: 2

How did COc1ccc(-n2c(C)cc(C=NNc3nnc(C)n3N)c2C)cc1 do in these assays?
UCH37 inh: 1

What do the screens show for `N#CC(C(=O)Nc1cccc(Cl)c1)=C1Nc2ccccc2N1`?
PAFAH2 inh: 2; pPAFAH FP inh: 2; NR3A LBD binder: 10*; PAFAH1B2 FP inh: 0; PAFAH1B3 FP inh: 7; UCH37 inh: -1

What do the screens show for `COc1ccc(C(c2nnnn2C(C)(C)C)N2CCN(c3nc4ccccc4s3)CC2)cc1` (stereo not given)?
PAFAH2 inh: 3; NR3A LBD binder: 13*; PAFAH1B2 FP inh: 3; PAFAH1B3 FP inh: -3; UCH37 inh: -2

How did COc1ccc(NC(=S)NC(=O)/C=C/c2ccc(F)cc2)cc1 do in these assays?
PAFAH2 inh: 0; NR3A LBD binder: -1; PAFAH1B2 FP inh: 3; PAFAH1B3 FP inh: 5; UCH37 inh: 8

How did O=C(CSc1n[nH]c(-c2ccc(S(=O)(=O)N3CCCCC3)cc2)n1)Nc1nccs1 do in these assays?
PAFAH2 inh: 6; pPAFAH FP inh: 17; NR3A LBD binder: -4; PAFAH1B2 FP inh: 39*; PAFAH1B3 FP inh: 2; UCH37 inh: -5

Results for Cc1ccccc1N/N=C/c1ccc(C#N)cc1 ?
PAFAH2 inh: 0; pPAFAH FP inh: 4; NR3A LBD binder: 18*; PAFAH1B2 FP inh: 4; PAFAH1B3 FP inh: 7

What do the screens show for `Cc1noc(C)c1S(=O)(=O)Nc1ccc(C(=O)Nc2ccc(OC(F)(F)F)cc2)cc1`?
PAFAH2 inh: 1; pPAFAH FP inh: 13; NR3A LBD binder: 12*; PAFAH1B2 FP inh: 2; PAFAH1B3 FP inh: 3; UCH37 inh: 4

What do the screens show for `O=C(Nc1nc(-c2ccccc2)cs1)c1ccccc1NS(=O)(=O)c1ccc(F)cc1`?
PAFAH2 inh: -6; pPAFAH FP inh: 22; NR3A LBD binder: 32*; PAFAH1B2 FP inh: 6; PAFAH1B3 FP inh: 9; UCH37 inh: -54

What do the screens show for `CCc1cc(-c2n[nH]c(C)c2Oc2ccc(C(C)C)cc2)c(O)cc1O`?
PAFAH2 inh: 7; pPAFAH FP inh: 31*; NR3A LBD binder: 32*; PAFAH1B2 FP inh: 5; PAFAH1B3 FP inh: 13; UCH37 inh: 2

What do the screens show for `NC(=NOC(=O)c1cccc(Br)c1)c1ccc([N+](=O)[O-])cc1`?
UCH37 inh: 1

How did COc1ccc(C=Nn2cnc3c([nH]c4ccc(Br)cc43)c2=O)cc1CN1CCOCC1 do in these assays?
UCH37 inh: 5

How did CC(C)Cn1c(CN2C(=O)c3ccccc3C2=O)nc2ccccc2c1=O do in these assays?
PAFAH2 inh: 2; pPAFAH FP inh: 9; NR3A LBD binder: 20*; PAFAH1B2 FP inh: -2; PAFAH1B3 FP inh: 3; UCH37 inh: 1

How did COc1ccc(C2C=C(c3ccc(Br)cc3)Nc3nc(N4C(=O)CCC4=O)nn32)cc1 (stereo not given) do in these assays?
PAFAH2 inh: 0; pPAFAH FP inh: 2; NR3A LBD binder: 13*; PAFAH1B2 FP inh: -1; PAFAH1B3 FP inh: 2; UCH37 inh: -196

How did COc1cccc(C(=O)N(Cc2ccco2)Cc2cc3cccc(C)c3[nH]c2=O)c1 do in these assays?
PAFAH2 inh: -4; pPAFAH FP inh: 25*; NR3A LBD binder: -2; PAFAH1B2 FP inh: 2; PAFAH1B3 FP inh: 9; UCH37 inh: 1

Results for CC1SC2(NC1=O)C1CC3CC(C1)CC2C3 (stereo not given) ?
PAFAH2 inh: 1; pPAFAH FP inh: 1; NR3A LBD binder: -2; PAFAH1B2 FP inh: 28*; PAFAH1B3 FP inh: 0; UCH37 inh: 2

What do the screens show for `CCc1ccc(-c2cc(C(=O)N/N=C/c3c[nH]c4ccccc34)[nH]n2)cc1`?
PAFAH2 inh: -14; pPAFAH FP inh: 20; NR3A LBD binder: 24*; PAFAH1B2 FP inh: 0; PAFAH1B3 FP inh: 6

What do the screens show for `Cn1ccc(C=N/N=C2/NC(=O)CS2)n1`?
UCH37 inh: 6

What do the screens show for `Cc1c(C(=O)N/N=C/c2cccc(O)c2)nnn1-c1nonc1N`?
PAFAH2 inh: 4; pPAFAH FP inh: 5; NR3A LBD binder: 12*; PAFAH1B2 FP inh: 1; PAFAH1B3 FP inh: 9

What do the screens show for `C/C(=N/NC(=O)CNC(=O)c1cccs1)c1ccc(Cl)cc1`?
PAFAH2 inh: -5; pPAFAH FP inh: 4; NR3A LBD binder: 21*; PAFAH1B2 FP inh: 9; PAFAH1B3 FP inh: 1
